The results in this text go back to ChEMBL document CHEMBL5712087, “Targeting bromodomain-containing protein 4 (BRD4) inhibits MYC expression in colorectal cancer cells” (Neoplasia, 2019).

Calls of active or inactive are those of the source. No cut-off for these calls is given here.

Assay [1] concerns the target T1, von Hippel-Lindau disease tumor suppressor/Bromodomain-containing protein 4 (Homo sapiens) (UniProt O60885+P40337). Put plainly: PROTAC activity at BRD4/VHL E3 ligase in human LS174T cells assessed as BRD4 mRNA level at 500 to 1000 nM for 24 hrs by RT-qPCR analysis. The class given is cell-based. The following applies: dose 500-1000 nM. In short, it runs like this:
(§1)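 LS174t cells were treated for 24 h, then total RNA was Trizol-extracted from 10^6 cells and integrity-checked. 0.7 µg RNA was reverse transcribed and SYBR-type qPCR run for 40 cycles (95 °C 15 s, 60 °C 60 s), with melt-curve control. MYC or BRD4 mRNA was normalised to PPIA and ACTB by the ΔΔCq method. Experiments were run at least three times; mean ± SD.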
In general terms: Real-time PCR tracks product formation cycle by cycle.

The target of assay [2] is T1, von Hippel-Lindau disease tumor suppressor/Bromodomain-containing protein 4 (Homo sapiens). Put plainly: PROTAC activity at BRD4/VHL E3 ligase in human LS174T cells assessed as BRD4 protein degradation at 250 nM pretreated with VHL siRNA by Western blot analysis. The assay is classed as cell-based. In general terms: In western blotting, separated proteins are transferred to a membrane and probed.

Assay [3] shares this target. Nature of the assay: PROTAC activity at BRD4/VHL E3 ligase in human LS174T cells assessed as decrease in MYC protein expression at […] for 24 hrs by Western blot analysis. The assay is classed as cell-based. In short, it runs like this: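 LS174t cells (RPMI 1640, 10% FCS) were exposed to 1 nM–10 µM for 24 h. Lysates in RIPA with inhibitors and 2.5 mmol/l DTT; 15 µg protein was run on 10% SDS-PAGE and transferred to nitrocellulose. BRD4 or MYC primary antibodies were used at 1:1,000 overnight at 4 °C, HRP secondary 1:10,000, and GAPDH/β-actin as loading control. Detection was by chemiluminescence.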

The target is the same in assay [4]. Put plainly: PROTAC activity at BRD4/VHL E3 ligase in human LS174T cells assessed as decrease in MYC mRNA level at 100 to 1000 nM for 24 hrs by RT-qPCR analysis. Particulars: dose 100-1000 nM. The class given is cell-based. In short, it runs like this: as §1
Assay [5] has the same target. Nature of the assay: PROTAC activity at BRD4/VHL E3 ligase in human HT-29 cells assessed as decrease in BRD4 protein degradation at 5 to 10 uM for 24 hrs by Western blot analysis. The assay is classed as cell-based. Particulars: dose 5-10 µM. In short, it runs like this: (§2)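 Eight CRC lines exposed 24 h to PROTAC at 5 or 10 µM (stocks 2 mM in DMSO, diluted in PBS or medium). Lysis in RIPA with protease/phosphatase inhibitors and 2.5 mmol/l DTT; 15 µg protein on 10% SDS-PAGE, semi-dry transfer to nitrocellulose. Anti-BRD4 or anti-MYC at 1:1,000 overnight at 4 °C; GAPDH or β-actin loading control; chemiluminescence.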

The target is the same in assay [6]. Nature of the assay: PROTAC activity at BRD4/VHL E3 ligase in human Caco-2 cells assessed as decrease in MYC protein expression at 5 to 10 uM for 24 hrs by Western blot analysis. Particulars: dose 5-10 µM. The assay is classed as cell-based. In short, it runs like this:
as §2

For assay [7] the target is unchanged. Put plainly: PROTAC activity at BRD4/VHL E3 ligase in human LS174T cells assessed as decrease in MYC protein expression at 5 to 10 uM for 24 hrs by Western blot analysis. The assay is classed as cell-based. Particulars: dose 5-10 µM. In short, it runs like this:
(§3)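 Eight CRC lines, including LS174t (RPMI 1640) and SW480 (DMEM/HamsF12), all with 10% FCS, were treated with PROTAC at 5 and 10 µM. BRD4 and MYC proteins were detected by immunoblot (RIPA lysate, 15 µg, 10% gel, primary 1:1,000 overnight at 4 °C), with GAPDH/β-actin as loading control.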

Assay [8] shares this target. Nature of the assay: PROTAC activity at BRD4/VHL E3 ligase in human SW480 cells assessed as decrease in MYC protein expression at 5 to 10 uM for 24 hrs by Western blot analysis. The assay is classed as cell-based. The following applies: dose 5-10 µM. In short, it runs like this:
as §3

Assay [9] has the same target. Nature of the assay: PROTAC activity at BRD4/VHL E3 ligase in human LS174T cells assessed as BRD4 protein degradation at 1 µM for 2 hrs by Immunofluorescence analysis.
The target in assay [10] is T2, Protein cereblon/Bromodomain-containing protein 4 (Homo sapiens) (UniProt O60885+Q96SW2). Put plainly: PROTAC activity at BRD4/Cereblon in human LS174T cells assessed as BRD4 protein degradation at 500 nM for 2 hrs by Western blot analysis. The class given is cell-based. In short, it runs like this:
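LS174t cells exposed 2 h to PROTAC; for washout, medium replaced and cells collected 22 h later. BRD4 by immunoblot (15 µg lysate, 10% SDS-PAGE, anti-BRD4 1:1,000 overnight at 4 °C, GAPDH/β-actin control).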

For assay [11], the target named is T2, Protein cereblon/Bromodomain-containing protein 4 (Homo sapiens). Put plainly: PROTAC activity at BRD4/Cereblon in human LS174T cells assessed as decrease in MYC mRNA level at 100 to 1000 nM for 24 hrs by RT-qPCR analysis. The following applies: dose 100-1000 nM. The class given is cell-based. In short, it runs like this:
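Total RNA from 10^6 cells after 24 h treatment, Trizol-extracted and integrity-checked. 0.7 µg reverse transcribed, then SYBR-type qPCR: 95 °C 5 min, 40 cycles of 95 °C 15 s/60 °C 60 s. Melting curves checked. MYC or BRD4 normalised to PPIA and ACTB by ΔΔCq. At least three experiments; means ± SD.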

The target is the same in assay [12]. Put plainly: PROTAC activity at BRD4/Cereblon in human fibroblast cells assessed as effect on MYC protein expression at 500 to 1000 nM for 24 hrs by Western blot analysis. The assay is classed as cell-based. The following applies: dose 500-1000 nM. In short, it runs like this:
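Cells treated 24 h across 1 nM–10 µM range (fibroblasts at 500/1000 nM). Immunoblot: RIPA lysate with 2.5 mmol/l DTT, 15 µg per lane on 10% SDS-PAGE, nitrocellulose, 5% milk block 1 h. BRD4 or MYC primary 1:1,000 overnight at 4 °C, HRP secondary 1:10,000 for 60 min; GAPDH/β-actin loading control; ECL detection.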

For assay [13] the target is unchanged. Put plainly: PROTAC activity at BRD4/Cereblon in human HCT116 p53+/+ cells assessed as decrease in BRD4 protein degradation at 5 to 10 uM for 24 hrs by Western blot analysis. Particulars: HCT-116, dose 5-10 µM. The class given is cell-based. In short, it runs like this: as §2
The target is the same in assay [14]. Put plainly: PROTAC activity at BRD4/Cereblon in human LS174T cells assessed as decrease in BRD4 protein degradation at 5 to 10 uM for 24 hrs by Western blot analysis. The class given is cell-based. Particulars: dose 5-10 µM. In short, it runs like this:
as §2

For assay [15] the target is unchanged. Nature of the assay: PROTAC activity at BRD4/Cereblon in human HCT116 p53+/+ cells assessed as decrease in MYC protein expression at 5 to 10 uM for 24 hrs by Western blot analysis. The class given is cell-based. Particulars: HCT-116, dose 5-10 µM. In short, it runs like this:
as §2

The target is the same in assay [16]. Nature of the assay: PROTAC activity at BRD4/Cereblon in human SW480 cells assessed as decrease in MYC protein expression at 5 to 10 uM for 24 hrs by Western blot analysis. Particulars: dose 5-10 µM. The assay is classed as cell-based. In short, it runs like this: as §2
Assay [17] has the same target. Nature of the assay: PROTAC activity at BRD4/Cereblon in human LS174T-dbet1 resistant cells assessed as MYC protein expression at 500 to 1000 nM for 24 hrs by Western blot analysis. The following applies: dose 500-1000 nM. The class given is cell-based.
The target is the same in assay [18]. Nature of the assay: PROTAC activity at BRD4/Cereblon in human LS174T cells assessed as BRD4 protein degradation at 1 uM for 2 hrs by Immunofluorescence analysis.

T1 sequence (P40337 whole entry, looked up, other chains not shown): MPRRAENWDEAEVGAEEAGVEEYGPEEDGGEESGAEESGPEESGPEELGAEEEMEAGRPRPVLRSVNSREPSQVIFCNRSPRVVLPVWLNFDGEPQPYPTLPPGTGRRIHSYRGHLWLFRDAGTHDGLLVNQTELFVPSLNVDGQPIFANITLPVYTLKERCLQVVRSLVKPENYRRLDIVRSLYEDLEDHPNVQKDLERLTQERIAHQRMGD
T2 sequence (Q96SW2 whole entry, looked up, other chains not shown): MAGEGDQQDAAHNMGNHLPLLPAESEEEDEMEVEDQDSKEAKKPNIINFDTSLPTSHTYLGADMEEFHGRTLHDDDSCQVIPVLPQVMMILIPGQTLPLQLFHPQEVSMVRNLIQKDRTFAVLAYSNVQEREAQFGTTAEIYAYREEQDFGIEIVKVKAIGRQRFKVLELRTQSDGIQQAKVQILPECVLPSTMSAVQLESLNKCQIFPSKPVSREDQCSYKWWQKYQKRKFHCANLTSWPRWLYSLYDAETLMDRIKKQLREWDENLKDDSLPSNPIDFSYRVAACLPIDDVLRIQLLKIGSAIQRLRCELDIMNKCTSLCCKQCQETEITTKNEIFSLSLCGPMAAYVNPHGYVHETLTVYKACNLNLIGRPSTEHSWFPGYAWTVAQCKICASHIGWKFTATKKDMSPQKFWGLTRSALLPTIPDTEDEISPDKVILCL

For the molecule `Cc1ncsc1-c1ccc(CNC(=O)[C@@H]2C[C@@H](O)CN2C(=O)[C@@H](NC(=O)COCCOCCOCCNC(=O)C[C@@H]2N=C(c3ccc(Cl)cc3)c3c(sc(C)c3C)-n3c(C)nnc32)C(C)(C)C)cc1`, the result in [1] and in [2] was inactive. In addition, the result in assay [3], in assay [4], in [5], in assay [6], in assay [7] and in [8] was Active. The outcome in assay [9] was Active.

Turning to `Cc1sc2c(c1C)C(c1ccc(Cl)cc1)=N[C@@H](CC(=O)NCCCCNC(=O)COc1cccc3c1C(=O)N(C1CCC(=O)NC1=O)C3=O)c1nnc(C)n1-2` (stereo partly drawn), the result in assay [10], in assay [11], in [13], in [14], in [15] and in assay [18] was Active. Besides, the result in assay [12], in assay [16] and in assay [17] was inactive.
